Only some compounds are listed: those with a hit (about 5.5% of all), similar ones and a draw of the others.
tolC growth inh: growth inhibitors of E. coli tolC mutant, primary screen, strain BW25113 ΔtolC::kan, 384-well. 65,000 tested, 2.2% active. OD615. growth inhibition, % at 10 µM (by protocol);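 active = growth inhibition at or above a cutoff equal to the mean over every tested compound plus 3 SD, cut at about 60% in these data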;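 note: growth measured after 20 h incubation at 37 °C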
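Test system: E. coli BW25113 ΔtolC::kan bacteria | Medium: Kanamycin-containing LB broth (50 µg/mL) | Dosing: One dose of 10 µM final | Times: 20 h incubation with compound, 37 °C | Detection: Optical density read at 615 nm | Read-out basis: Percent growth inhibition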
Ecoli WT expand: growth inhibitors of wild-type E. coli, primary screen, strain BW25113, expanded library, OD600; growth inhibition, % at 100 µM; OD600 absorbance; 98,000 tested, 0.15% active; AID 710, 2007;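 active = growth inhibition above about 50% at one test dose, limit read from the data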;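 note: growth measured after 20 h incubation at 37 °C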
PostGolgi ctrl: growth inhibition of yeast control strain, primary screen, counter-screen for post-Golgi transport modulator project; efflux-deficient yeast background strain, growth absorbance A615, 16 h; inhibition, % at 10 µM; AID 738, 2007; 98,000 tested, 5% active
HePTP inh: inhibitors of human HePTP phosphatase, primary screen, biochemical, absorbance, leukemia target | Tyrosine-protein phosphatase non-receptor type 7 (Homo sapiens), P35236 | recombinant HePTP phosphatase activity, OD absorbance | inhibition, % at 20 µM | 110,000 tested, 0.64% active | AID 521, 2006; in the data active = inhibition above about 50%;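 note: plate controls were vehicle for no effect and reference inhibitor for full effect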
Target sequence (P35236 whole entry, looked up): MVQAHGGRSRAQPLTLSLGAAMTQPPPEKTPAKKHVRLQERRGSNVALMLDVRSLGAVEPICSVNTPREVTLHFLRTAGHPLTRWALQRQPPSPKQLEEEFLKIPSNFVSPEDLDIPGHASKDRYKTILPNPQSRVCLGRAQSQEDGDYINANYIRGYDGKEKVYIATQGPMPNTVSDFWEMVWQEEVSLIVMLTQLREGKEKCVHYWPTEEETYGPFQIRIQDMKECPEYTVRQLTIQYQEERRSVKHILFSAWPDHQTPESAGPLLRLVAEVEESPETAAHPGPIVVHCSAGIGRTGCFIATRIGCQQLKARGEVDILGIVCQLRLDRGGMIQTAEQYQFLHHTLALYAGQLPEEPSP
PLAP act: PLAP enzyme activators, biochemical, luminescence, HTS. Alkaline phosphatase, placental type (Homo sapiens), P05187. purified PLAP enzyme, luminescent substrate read-out; active compounds read high. activation fold at 20 µM. 96,000 tested, 1.2% active. AID 696, 2007; in the data active = activation fold above about 2
PostGolgi yeast: phenotypic screen on post-Golgi transport, primary screen; post-Golgi transport phenotypic cell assay; inhibition, % at 10 µM; 98,000 tested, 0.9% active;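 note: yeast cells grown in 1536-well plates; yeast grown about 18 h at 30C before absorbance read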
* = called active by the depositor; / = not tested or not shown. Cut-off read from the data, not from the text of the source, unless noted: active = inhibition above about 30%; inactive = the rest.

SMILES	tolC growth inh	Ecoli WT expand	PostGolgi ctrl	HePTP inh	PLAP act	PostGolgi yeast
COC(=O)c1cc2c(ccn2-c2ccc(F)cc2)n1CC(=O)N1CCN(C(=O)c2ccco2)CC1	12	-3	15	10	1	8
CCOC(=O)Cn1c(=N)n(Cc2ccccc2Cl)c2ccccc21	/	/	/	5	/	/
COC(=O)c1cnn2c(C(F)(F)F)cc(-c3ccc4c(c3)OCO4)nc12	/	/	/	10	/	/
N#Cc1c(C(F)(F)F)cc(-c2cccs2)nc1SCC(=O)Nc1ccc(S(N)(=O)=O)cc1	/	/	/	73*	/	/
CCSc1nnc(NC(=O)c2ccccn2)s1	100*	63*	7	11	1.9	13
COc1ccc(-n2c(C)nc3c(cnn3-c3ccc(Cl)cc3)c2=O)cc1	75*	-2	8	4	1	7
CCCCC(c1nnnn1Cc1ccco1)N1CCN(c2nc3ccccc3s2)CC1 (stereo not given)	39	-5	46*	0	1.6	94*
COc1ccc(-n2c(=O)c3c4c(sc3n3c(SCCC(C)C)nnc23)CCCC4)cc1	/	/	/	-1	/	/
O=C1NC(=Nc2cccnc2)S/C1=C\c1cccc(F)c1	/	/	/	66*	/	/
COc1ccc(Cl)cc1C(=O)N(Cc1ccccc1)C(C)C	/	/	/	7	/	/
COc1ccc(N2CCN(C(=O)c3csc4ccccc34)CC2)cc1	/	-5	17	/	1.1	1
CC(C)(C)C1CCC2(CC1)C(C#N)=C(SCC(=O)Nc1ccccc1)NC(=O)C2C#N (stereo not given)	16	2	18	-6	1.6	-3
Cc1nnc(NC(=O)C(Sc2ccccc2)c2ccccc2)s1 (stereo not given)	/	/	/	6	/	/
COC(=O)CSc1cnc2ccccc2n1	/	7	32*	/	1	-5
COc1ccccc1OCCSc1nnnn1-c1ccc(C)cc1	65*	4	16	-1	1.1	2
COc1cc(/C=N/NC(=O)Cc2nnc(N)s2)ccc1OCc1ccc(Cl)cc1Cl	/	/	/	-28	/	/
COc1ccccc1S(=O)(=O)Cc1ccc(C(=O)N2CCN(c3ccccn3)CC2)o1	-6	-8	-6	6	1.4	-3
O=C(NCC1CCCO1)c1ccc(Cl)c(Cl)c1 (stereo not given)	/	/	/	-8	/	/
O=C1CC(c2ccccc2)n2nc(NS(=O)(=O)c3ccccc3)nc2N1 (stereo not given)	9	4	-4	-8	2*	25
CN1CCCC1=NC(=S)CN1CCCC1=S	/	/	/	97*	/	/
Cc1cc(C)cc(NC(=O)c2c(-c3c(Cl)cccc3Cl)noc2C)c1	/	/	/	3	/	/
CCN1CCN(S(=O)(=O)c2ccc3ccccc3c2)CC1	/	7	6	/	1	-1
N#CC1=C(N)Oc2n[nH]c(-c3cccs3)c2C1c1ccsc1 (stereo not given)	98*	-2	8	11	1.1	8
O=c1[nH]n(-c2ccc(Cl)cc2)c(O)c1/C=C1\C=Nc2ccccc21	/	/	/	-2	/	/
COCCn1nnnc1C(c1ccc(Cl)cc1)N1CCSCC1 (stereo not given)	-17	-10	2	8	1.4	-1
SMILES	tolC growth inh	Ecoli WT expand	PostGolgi ctrl	HePTP inh	PLAP act	PostGolgi yeast
Cc1cc(C(C)(C)C)oc1C(=O)N(CC(=O)NC1CCCC1)Cc1ccccc1	/	-3	53*	/	1	32*
Fc1ccccc1Cn1nnc(-c2ccccc2)n1	/	/	/	-9	/	/
Cc1sc2ncnc(Nc3ccccc3)c2c1C	/	3	33*	/	0.9	3
CCCN(Cc1cc2ccc(C)cc2[nH]c1=O)S(=O)(=O)c1ccccc1	/	3	36*	/	1.1	8
Cc1cc(N2CCCCCC2)nc(-c2ccccc2O)n1	81*	0	34*	1	1.2	1
C=CCn1c(NC(C)c2cc(Cl)ccc2O)nc2ccccc21 (stereo not given)	100*	4	32*	-4	1.4	-5
Cc1cccc(-n2c(C)nc3c(cnn3-c3ccc(F)cc3)c2=O)c1	9	7	33*	-2	1.1	-4
CC1CCN(CCc2nc3cc(NC(=O)NC4CCCCC4)ccc3n2C)CC1	/	5	20	/	2*	-6
CCN1CCCC1CNc1ncnc2c1[nH]c1ccc(Cl)cc12 (stereo not given)	3	28	6	2	2.1*	0
CCC(C)[C@H](N)c1nnc(SCC(=O)Nc2cccc(Cl)c2)o1 (stereo not given in full)	-13	8	8	8	2.5*	-11
Cc1ccc2oc(-c3cc(N)ccc3Cl)nc2c1	/	/	/	9	/	/
CCOC(=O)c1c(C)oc2c1c(C(c1cccnc1)N1CCOCC1)c(O)c1ccccc12 (stereo not given)	/	2	37*	/	1.4	-2
COc1ccc(C)cc1NC(=O)c1ccc(-n2cnnn2)cc1	/	/	/	2	/	/
Cc1cc(C)c(-n2c(C)cc(/C=C3/NC(=O)NC3=O)c2C)c(C)c1	/	4	64*	/	1.1	4
COc1ccc(-n2c(C)cc(C(=O)COC(=O)Cn3cnc4ccccc43)c2C)cc1	63*	16	16	4	1	-7
CCOc1ccc(N2C(=O)/C(=C/c3ccc(-c4cc([N+](=O)[O-])ccc4Cl)o3)C(=O)NC2=S)cc1	/	/	/	10	/	/
O=C(CN(Cc1ccco1)C(=O)CNS(=O)(=O)c1ccc(Cl)cc1)NC1CCCCC1	-17	0	9	11	1.5	-3
CC(C)N(Cc1nc(-c2ccccc2)no1)S(=O)(=O)c1ccccc1	35	-8	16	-7	0.8	-4
COc1ccc(CN(Cc2cc3cc4c(cc3[nH]c2=O)OCO4)C(=O)NC2CCCCC2)cc1	72*	-14	9	3	1.6	0
C=CCOc1ccc2c(C)cc(=O)oc2c1I	/	/	/	104*	/	/
COc1cccc(/C=N/n2c(-c3ccccc3)n[nH]c2=S)c1	/	/	/	-16	/	/
CSc1ccccc1NC(=O)CSc1nc2ccccc2[nH]1	/	/	/	-6	/	/
CCN(CCNC(=O)C1CCN(S(C)(=O)=O)CC1)c1ccccc1	-6	-7	9	10	1	2
COc1ccc(CSc2nc(C)cc(=O)[nH]2)cc1Br	5	-3	17	7	1.1	-5
COc1cccc(C(=O)Nc2ccc3oc(-c4cccc(Br)c4)nc3c2)c1	/	/	/	5	/	/
COc1ccc(-c2[nH]c(-c3ccc(C(=O)O)cc3)nc2-c2ccccc2)cc1	/	0	29	/	1.5	-3
CC1CC(C)CN(C(=O)CSc2nnc(-c3ccc(Cl)cc3)o2)C1 (stereo not given)	5	2	16	-1	0.9	-12
CCOC(=O)c1ccccc1NC1c2ccccc2C(=O)N1c1cc(C)ccn1 (stereo not given)	/	-8	55*	/	1.6	2
